Laboratory results reported in ChEMBL document CHEMBL4665841, “Rapid Solid-Phase Construction of Serine Hydrolase Probes Results in Selective Activity-Based Probes for Acyl Protein Thioesterases-1/2” (J Med Chem, 2020).
pIC50: −log10 of the molar value. Active and inactive are the calls of the source. No cut-off for these calls is given here.

Experiments:
[1] = target: T1, Acyl-protein thioesterase 1/2 (Mus musculus) (UniProt P97823+Q9WTL7); assay: Inhibition of FP-Rh binding to APT-1/2 in mouse brain membrane fraction preincubated for 1 hr followed by FP-Rh addition and measured after 1 hr by SDS-PAGE analysis; type: cell membranes; details: time 2.0 hrs
How it was run: (§1)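 Apparent IC50 by competitive ABPP. Mouse brain cytosolic or membrane fraction (1 mg/mL) preincubated 1 h at RT with six inhibitor concentrations (1:3 serial dilution from top 30 μM or 370 nM; 100x DMSO stock), then FP-rhodamine 1 h. 12% SDS-PAGE, fluorescence at 532/568 nm. Band intensities normalized to uninhibited FP-Rh control (100%); IC50 fitted from dose-response curve.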

[2] = target: T1, Acyl-protein thioesterase 1/2 (Mus musculus); assay: (§2) Inhibition of FP-Rh binding to APT-1/2 in mouse brain cytosolic fraction preincubated for 1 hr followed by FP-Rh addition and measured after 1 hr by SDS-PAGE analysis; type: tissue-based; details: time 2.0 hrs; how it was run: as §1
[3] = target: Acyl-protein thioesterase 1/2 (Homo sapiens) (UniProt O75608+O95372); assay: Inhibition of FP-Rh binding to APT-1/2 in human A-431 cells at 1 uM preincubated for 2 hrs followed by compound washout and subsequent FP-Rh addition and measured after 1 hr by SDS-PAGE analysis
[4] = target: T1, Acyl-protein thioesterase 1/2 (Mus musculus); assay: Inhibition of APT-1/2 in mouse brain cytosolic fraction at 0.1 to 1 uM preincubated for 1 hr followed by TAMRA-alkyne addition and measured after 1 hr by SDS-PAGE analysis based click chemistry labelling method; type: tissue-based; details: dose microM 0.1-1, time 2.0 hrs
How it was run: (§3)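 Mouse brain cytosolic or membrane fraction (1 mg/mL; membrane pellet from 100,000 g spin, in 20 mM HEPES, 2 mM DTT, pH 7.2) incubated 1 h with probe added from 100x DMSO stock. CuAAC click with TAMRA-alkyne, THPTA, sodium ascorbate and CuSO4 for 1 h at room temperature; boiled in sample buffer, 12% SDS-PAGE, in-gel fluorescence.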

[5] = target: T1, Acyl-protein thioesterase 1/2 (Mus musculus); assay: Inhibition of APT-1/2 in mouse brain cytosolic fraction at 1 uM preincubated for 1 hr followed by TAMRA-Lys(biotin)-NH-propyne addition and measured after 1 hr click chemistry labelling based Western blot analysis; type: tissue-based; details: time 2.0 hrs
How it was run: (§4)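 Cytosolic or membrane mouse brain fraction (1 mg/mL) treated 1 h with 1 μM probe (100x DMSO stock) or DMSO. Click with TAMRA-Lys(biotin)-NHpropyne tag, THPTA, CuSO4, ascorbate, 1 h RT. Two cold-acetone precipitations, redissolved in PBS/2% SDS, diluted to 0.4% SDS, streptavidin pull-down 1 h at 25 °C. Gel fluorescence scanned, then blotted with anti-APT-1 or anti-APT-2 (0.5 μg/mL) overnight, HRP anti-rabbit, chemiluminescence.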

Mus musculus = organism: Mus musculus; assay: Selectivity ratio of apparent IC50 for inhibition of FP-Rh binding to ABHD6 in mouse brain cytosolic fraction to apparent IC50 for inhibition of FP-Rh binding to APT-1/2 in mouse brain membrane fraction; type: cell membranes
How it was run: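 Ratio of apparent IC50 values from competitive ABPP in mouse brain fractions (1 mg/mL). Each IC50 came from a 1 h inhibitor preincubation over six 1:3-diluted concentrations, then 1 h FP-rhodamine. 12% SDS-PAGE and in-gel fluorescence; band intensity normalized to uninhibited control, then fitted to a dose-response curve.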

[6] = target: T1, Acyl-protein thioesterase 1/2 (Mus musculus); assay: Inhibition of APT-1/2 in mouse brain membrane fraction at 1 uM preincubated for 1 hr followed by TAMRA-Lys(biotin)-NH-propyne addition and measured after 1 hr click chemistry labelling based Western blot analysis; type: cell membranes; details: time 2.0 hrs; how it was run: as §4
[7] = target: T2, Monoacylglycerol lipase ABHD6 (Mus musculus, UniProt Q8R2Y0); assay: Inhibition of FP-Rh binding to ABHD6 in mouse brain cytosolic fraction preincubated for 1 hr followed by FP-Rh addition and measured after 1 hr by SDS-PAGE analysis; type: tissue-based; how it was run: as §1
T2 sequence (Q8R2Y0 whole entry): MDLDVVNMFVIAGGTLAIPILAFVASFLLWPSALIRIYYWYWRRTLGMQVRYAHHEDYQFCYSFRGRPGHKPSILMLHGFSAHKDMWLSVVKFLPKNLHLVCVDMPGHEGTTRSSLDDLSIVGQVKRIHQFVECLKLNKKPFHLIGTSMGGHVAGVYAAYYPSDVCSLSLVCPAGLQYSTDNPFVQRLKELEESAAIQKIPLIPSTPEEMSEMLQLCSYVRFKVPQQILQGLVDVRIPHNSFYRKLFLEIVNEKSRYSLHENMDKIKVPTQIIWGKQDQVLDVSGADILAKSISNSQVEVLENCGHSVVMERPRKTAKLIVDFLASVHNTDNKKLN

[8] = target: T1, Acyl-protein thioesterase 1/2 (Mus musculus); assay: Inhibition of APT-1/2 in mouse brain membrane fraction at 0.1 to 1 uM preincubated for 1 hr followed by TAMRA-alkyne addition and measured after 1 hr by SDS-PAGE analysis based click chemistry labelling method; type: cell membranes; details: dose microM 0.1-1, time 2.0 hrs; how it was run: as §3
[9] = target: Acyl-protein thioesterase 1/2 (Mus musculus, UniProt P97823+Q9WTL7); assay: as §2; type: tissue-based; how it was run: as §1

T1 sequence (P97823 whole entry, looked up): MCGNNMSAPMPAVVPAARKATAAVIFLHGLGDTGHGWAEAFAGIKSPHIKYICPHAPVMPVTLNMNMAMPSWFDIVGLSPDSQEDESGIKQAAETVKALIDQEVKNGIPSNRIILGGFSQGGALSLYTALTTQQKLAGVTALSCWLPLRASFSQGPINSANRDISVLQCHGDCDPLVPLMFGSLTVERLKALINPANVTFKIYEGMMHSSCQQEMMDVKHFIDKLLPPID
T1 sequence (Q9WTL7 whole entry, looked up): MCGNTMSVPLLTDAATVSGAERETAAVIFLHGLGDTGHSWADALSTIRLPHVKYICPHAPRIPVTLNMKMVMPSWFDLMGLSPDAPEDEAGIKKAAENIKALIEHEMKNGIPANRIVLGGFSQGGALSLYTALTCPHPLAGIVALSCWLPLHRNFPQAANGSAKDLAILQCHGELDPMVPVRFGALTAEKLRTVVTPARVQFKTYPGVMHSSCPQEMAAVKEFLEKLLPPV
Acyl-protein thioesterase 1/2 (Homo sapiens), sequence (O75608 whole entry, looked up): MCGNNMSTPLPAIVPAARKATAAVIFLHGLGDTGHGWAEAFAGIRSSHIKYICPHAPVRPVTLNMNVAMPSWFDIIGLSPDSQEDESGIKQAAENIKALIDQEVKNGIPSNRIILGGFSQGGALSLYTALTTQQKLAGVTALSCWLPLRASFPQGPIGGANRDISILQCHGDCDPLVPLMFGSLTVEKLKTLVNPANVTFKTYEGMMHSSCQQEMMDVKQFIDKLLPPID
Acyl-protein thioesterase 1/2 (Homo sapiens), sequence (O95372 whole entry, looked up): as the sequence (Q9WTL7 whole entry, looked up) above, with N154A, T193S counted along it

| inhibition [1] | inhibition [2] | inhibition [3] | inhibition [4] | inhibition [5] | Ratio IC50 (Mus musculus) | inhibition [6] | pIC50 [7] | inhibition [8] | IC50(app) [9] | SMILES |
| --- | --- | --- | --- | --- | --- | --- | --- | --- | --- | --- |
| Active | Active |  |  |  |  |  |  |  |  | [N-]=[N+]=NCCCC[C@H](NC(=O)CCCCCNC(=O)c1ccc(CN2CCN(C(=O)ON3C(=O)CCC3=O)CC2)cc1)C(N)=O |
| Active |  | Active | Active | Active | > 2500 | Active | < 4.52 | Active | 0.0118 µM | [N-]=[N+]=NCCCC[C@H](NC(=O)CCCCCNC(=O)CN(Cc1ccccc1)C(=O)C1CCN(C(=O)n2ccnn2)CC1)C(N)=O |
| Active |  | Active | Active | Active | 250 | Active | 5.13 | Active | 0.0279 µM | [N-]=[N+]=NCCCC[C@H](NC(=O)CCCCCNC(=O)c1ccc(CN2CCN(C(=O)n3ccnn3)CC2)cc1)C(N)=O |
| Active |  |  |  |  | > 65 |  | < 4.52 |  | 0.46 µM | [N-]=[N+]=NCCCC[C@H](NC(=O)CCCCCNC(=O)[C@H](Cc1ccccc1)NC(=O)C1CCN(C(=O)n2ccnn2)CC1)C(N)=O |
| Active | Active |  |  |  |  |  |  |  |  | [N-]=[N+]=NCCCC[C@H](NC(=O)CCCCCNC(=O)CN(Cc1ccccc1)C(=O)C1CCN(C(=O)ON2C(=O)CCC2=O)CC1)C(N)=O |
